Assay results reported in ChEMBL document CHEMBL1944537, “6-Nitrobenzimidazole derivatives: potential phosphodiesterase inhibitors: synthesis and structure-activity relationship” (Bioorg Med Chem, 2012).

Biological target: not listed separately
Test: (§1) Inhibition of Bothrops atrox venom phosphodiesterase-1 assessed as conversion of […] p-nitrophenol using bis(p-nitropheny1) phosphate as substrate preincubated for 30 mins by spectrophotometric analysis
How it was run: (§2)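 Crude dried snake venom as enzyme source, 0.000742 U/well, in 33 mM Tris-HCl pH 8.8 with 30 mM magnesium acetate. Substrate 0.33 mM bis(p-nitrophenyl) phosphate. Enzyme and test sample pre-incubated 30 min, then p-nitrophenol release followed as OD/min at 410 nm, 37 °C, on a microtitre plate reader. EDTA positive control. Run in triplicate; IC50 determined.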

| SMILES | IC50 |
| --- | --- |
| O=[N+]([O-])c1ccc(-c2nc3cc([N+](=O)[O-])ccc3[nH]2)cc1 | 153 µM |
| COc1ccc(-c2nc3cc([N+](=O)[O-])ccc3[nH]2)cc1OC | 63.1 µM |
| O=[N+]([O-])c1ccc2[nH]c(-c3ccc(Cl)cc3)nc2c1 | 120 µM |
| O=[N+]([O-])c1ccc2nc(-c3cc(Cl)cc(Cl)c3O)[nH]c2c1 | 294 µM |
| O=[N+]([O-])c1ccc2nc(-c3ccc(O)cc3O)[nH]c2c1 | 11.5 µM |
| O=C(O)CN(CCN(CC(=O)O)CC(=O)O)CC(=O)O [EDETIC ACID] | 274 µM |
| O=[N+]([O-])c1ccc2nc(-c3ccc(O)c(O)c3O)[nH]c2c1 | 10.5 µM |
| O=[N+]([O-])c1ccc2nc(-c3c(O)cc(O)cc3O)[nH]c2c1 | 6.4 µM |
| O=[N+]([O-])c1ccc2nc(-c3ccc(O)c(O)c3)[nH]c2c1 | 5.7 µM |
| O=[N+]([O-])c1ccc2nc(-c3ccc(O)cc3)[nH]c2c1 | 2.4 µM |
| O=[N+]([O-])c1ccc2nc(-c3cccc(O)c3O)[nH]c2c1 | 1.5 µM |

Test system: Bothrops atrox
Test: as §1
Set-up: concentration or dose not given beside the values
How it was run: as §2

| SMILES | inhibition |
| --- | --- |
| CCOc1cccc(-c2nc3ccc([N+](=O)[O-])cc3[nH]2)c1O | < 50% |
| CN(C)c1ccc(-c2nc3ccc([N+](=O)[O-])cc3[nH]2)cc1 | < 50% |
| O=[N+]([O-])c1ccc2nc(-c3ccsc3)[nH]c2c1 | < 50% |
| O=[N+]([O-])c1ccc2nc(-c3cccc4c3ccc3ccccc34)[nH]c2c1 | < 50% |
| O=[N+]([O-])c1ccc2nc(-c3ccc(Cl)c(Cl)c3)[nH]c2c1 | < 50% |
| O=[N+]([O-])c1ccc2nc(-c3cc(Br)cc(Br)c3O)[nH]c2c1 | < 50% |
| O=[N+]([O-])c1ccc2nc(-c3ccccc3Cl)[nH]c2c1 | < 50% |
| O=[N+]([O-])c1ccc2nc(-c3cc(Cl)ccc3O)[nH]c2c1 | < 50% |
| O=[N+]([O-])c1ccc2nc(-c3cc(O)ccc3O)[nH]c2c1 | < 50% |
| O=[N+]([O-])c1ccc(Cl)c(-c2nc3ccc([N+](=O)[O-])cc3[nH]2)c1 | < 50% |
| O=[N+]([O-])c1ccc2nc(-c3ccc(Br)cc3)[nH]c2c1 | < 50% |
| Cc1ccc(-c2nc3cc([N+](=O)[O-])ccc3[nH]2)cc1 | < 50% |
| O=[N+]([O-])c1ccc2nc(-c3ccc(Cl)cc3Cl)[nH]c2c1 | < 50% |
| O=[N+]([O-])c1ccc2nc(-c3ccccc3F)[nH]c2c1 | < 50% |
| O=[N+]([O-])c1ccc2nc(-c3cccc4cc5ccccc5cc34)[nH]c2c1 | < 50% |
| O=[N+]([O-])c1ccc2[nH]c(-c3ccncc3)nc2c1 | < 50% |
| O=[N+]([O-])c1ccc2[nH]c(-c3ccccc3)nc2c1 | < 50% |
| CSc1ccc(-c2nc3ccc([N+](=O)[O-])cc3[nH]2)cc1 | < 50% |
| COc1cccc(-c2nc3ccc([N+](=O)[O-])cc3[nH]2)c1O | < 50% |
| O=[N+]([O-])c1ccc2nc(-c3ccccc3O)[nH]c2c1 | < 50% |
